Experimental data: ChEMBL document CHEMBL4765308, “N-alkylpiperidine carbamates as potential anti-Alzheimer's agents” (Eur J Med Chem, 2020)
Structures can show the parent of a compound that is named as a salt. The source made the active and inactive calls. The calls are words filed in the database; no cut-off is given here.

Columns and labels:
Homo sapiens = species: Homo sapiens; experiment: Inhibition of HFIP-pretreated human amyloid beta (1 to 42) self aggregation at 10 uM incubated for 36 to 48 hrs by thioflavin-T based fluorescence method relative to control; conditions: time 36-48 hrs
In short: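 HFIP-pretreated Aβ1-42 (1.5 µM) incubated with compound (10 µM) and thioflavin-T (10 µM final) at room temperature with continuous shaking for 36–48 h. Fluorescence (ex 440/em 490 nm) read every 3 min. Percent inhibition compared with Aβ + DMSO control, run in quadruplicate. Three independent experiments, mean ± SD, one-way ANOVA with Bonferroni test.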

[1] = target: T1, Amine oxidase [flavin-containing] B (Homo sapiens, UniProt P27338); experiment: (§1) Inhibition of human recombinant microsomal MAO-B expressed in baculovirus-infected BTI-TN-5B1-4 cells assessed as inhibition of H2O2 production using p-tyramine as substrate preincubated for 15 mins followed by substrate addition by Amplex Red reagent based fluorescence analysis
T1 sequence (P27338 whole entry): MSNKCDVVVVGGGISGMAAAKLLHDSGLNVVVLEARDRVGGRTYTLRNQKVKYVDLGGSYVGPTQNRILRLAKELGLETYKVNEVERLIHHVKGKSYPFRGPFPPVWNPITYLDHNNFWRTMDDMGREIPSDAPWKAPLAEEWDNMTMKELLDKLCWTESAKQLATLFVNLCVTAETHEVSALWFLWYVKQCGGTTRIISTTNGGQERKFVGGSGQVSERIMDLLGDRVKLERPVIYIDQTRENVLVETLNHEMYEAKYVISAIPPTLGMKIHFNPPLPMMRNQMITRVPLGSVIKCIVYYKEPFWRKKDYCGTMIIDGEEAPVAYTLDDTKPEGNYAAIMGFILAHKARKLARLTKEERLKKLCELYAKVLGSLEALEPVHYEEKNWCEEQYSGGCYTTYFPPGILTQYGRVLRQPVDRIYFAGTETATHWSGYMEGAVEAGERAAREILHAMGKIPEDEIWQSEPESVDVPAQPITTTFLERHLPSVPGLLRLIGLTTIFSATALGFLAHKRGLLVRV
In short: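 Recombinant human MAO-A or MAO-B (insect-cell microsomes) preincubated with compound 15 min at 37 °C in 50 mM sodium phosphate, pH 7.4, 0.05% Triton X-114. Reaction started with 1 mM p-tyramine, 250 µM Amplex Red and 2 U/mL HRP (final concentrations). Resorufin fluorescence (ex 530/em 590 nm) followed for 20 min at 37 °C, duplicates. Blank-corrected residual activity; IC50 from a four-parameter Hill fit.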

Acetylcholinesterase [2] = target: T2, Acetylcholinesterase (Homo sapiens, UniProt P22303); experiment: Inhibition of human AChE using acetylthiocholine iodide as substrate preincubated with enzyme for 30 mins followed by substrate addition by Ellman's method
Cholinesterase [3] = target: T3, Cholinesterase (Homo sapiens, UniProt P06276); experiment: Inhibition of human BuchE using butyrylthiocholine iodide as substrate preincubated for 30 mins followed by substrate addition by Ellman's method
SH-SY5Y [4] = experiment: Cytotoxicity against human SH-SY5Y cells at 20 uM incubated for 48 hrs […]; type: cell-based
HepG2 = experiment: Cytotoxicity against human HepG2 cells at 50 uM incubated for 48 hrs […]; type: cell-based; conditions: hepg2, 48 h
[5] = target: T4, Amine oxidase [flavin-containing] A (Homo sapiens, UniProt P21397); experiment: Inhibition of human recombinant microsomal MAO-A expressed in baculovirus-infected BTI-TN-5B1-4 cells assessed as inhibition of H2O2 production using p-tyramine as substrate preincubated for 15 mins followed by substrate addition by Amplex Red reagent based fluorescence analysis
T4 sequence (P21397 whole entry): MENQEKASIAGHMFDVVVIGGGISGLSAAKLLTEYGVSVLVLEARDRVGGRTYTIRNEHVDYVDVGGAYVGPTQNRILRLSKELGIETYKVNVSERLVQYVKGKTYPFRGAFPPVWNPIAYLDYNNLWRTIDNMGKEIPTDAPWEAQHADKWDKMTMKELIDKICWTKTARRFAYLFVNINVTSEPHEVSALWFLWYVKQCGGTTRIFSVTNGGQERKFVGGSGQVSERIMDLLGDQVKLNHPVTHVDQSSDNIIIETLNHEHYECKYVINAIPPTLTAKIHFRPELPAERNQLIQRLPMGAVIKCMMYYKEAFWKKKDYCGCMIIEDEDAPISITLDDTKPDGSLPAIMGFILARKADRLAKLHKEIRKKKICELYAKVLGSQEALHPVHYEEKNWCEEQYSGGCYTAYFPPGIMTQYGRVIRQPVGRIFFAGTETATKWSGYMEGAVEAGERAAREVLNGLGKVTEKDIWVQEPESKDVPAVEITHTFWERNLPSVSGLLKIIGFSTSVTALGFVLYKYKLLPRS

Acetylcholinesterase [6] = target: T2, Acetylcholinesterase; experiment: Reversible inhibition of human AChE using acetylthiocholine iodide as substrate preincubated with enzyme at 10XIC50 for 30 mins followed by substrate addition and measured for 5 mins by Ellman's method; conditions: time 35.0 min
Cholinesterase [7] = target: T3, Cholinesterase; experiment: Reversible inhibition of human BuChE using butyrylthiocholine iodide as substrate preincubated with enzyme at 10XIC50 for 30 mins followed by substrate addition and measured for 5 mins by Ellman's method; conditions: time 35.0 min
Acetylcholinesterase [8] = target: T2, Acetylcholinesterase; experiment: Non-time dependent inhibition of human AChE using acetylthiocholine iodide as substrate preincubated with enzyme for 15 to 60 mins followed by substrate addition by Ellman's method; conditions: time 15-60 min
Cholinesterase [9] = target: T3, Cholinesterase; experiment: Non-time dependent inhibition of human BuChE using butyrylthiocholine iodide as substrate preincubated with enzyme for 15 to 60 mins followed by substrate addition by Ellman's method; conditions: time 15-60 min
SH-SY5Y [10] = experiment: Neuroprotective activity against human SH-SY5Y cells assessed as reduction in amyloid beta(1 to 42)-induced cell death at 20 uM measured after 48 hrs by Annexin-V APC/7-AAD staining based flow cytometric analysis; type: functional
In short: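 Aβ1-42 (5 µM) pre-aggregated 24 h at 37 °C in reduced-serum medium, with or without compound (20 µM). SH-SY5Y cells (2×10^4/well) treated the next day for 48 h, then washed in cold PBS and stained with 7-AAD (2 µg/mL, 10 min, room temperature). Percent 7-AAD-positive cells by flow cytometry, relative to control. At least two independent assays in duplicate; ANOVA with t-test.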

[11] = target: T1, Amine oxidase [flavin-containing] B; experiment: as §1, with “Time dependent inhibition” for “Inhibition of”, “preincubated with enzyme” for “preincubated”, “for 5 to” for “for”; conditions: time 5-15 min
SH-SY5Y [12] = experiment: Reduction in amyloid beta (1 to 42) aggregates in human SH-SY5Y cells at 20 uM incubated for 48 hrs by DAPI stain based immunofluorescence staining analysis; type: functional, cell-based
In short: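 SH-SY5Y cells on coverslips treated for 48 h with preincubated Aβ1-42 (5 µM) in reduced-serum medium, with or without compound (20 µM). Fixed in 5% formalin, permeabilized with 0.5% Tween 20 and blocked with 3% BSA. Stained with rabbit anti-amyloid fibril LOC antibody (1:1000, 2 h) and Alexa 488 secondary (1.5 h). DAPI-mounted and imaged by confocal microscopy (63× oil).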

T2 sequence (P22303 whole entry): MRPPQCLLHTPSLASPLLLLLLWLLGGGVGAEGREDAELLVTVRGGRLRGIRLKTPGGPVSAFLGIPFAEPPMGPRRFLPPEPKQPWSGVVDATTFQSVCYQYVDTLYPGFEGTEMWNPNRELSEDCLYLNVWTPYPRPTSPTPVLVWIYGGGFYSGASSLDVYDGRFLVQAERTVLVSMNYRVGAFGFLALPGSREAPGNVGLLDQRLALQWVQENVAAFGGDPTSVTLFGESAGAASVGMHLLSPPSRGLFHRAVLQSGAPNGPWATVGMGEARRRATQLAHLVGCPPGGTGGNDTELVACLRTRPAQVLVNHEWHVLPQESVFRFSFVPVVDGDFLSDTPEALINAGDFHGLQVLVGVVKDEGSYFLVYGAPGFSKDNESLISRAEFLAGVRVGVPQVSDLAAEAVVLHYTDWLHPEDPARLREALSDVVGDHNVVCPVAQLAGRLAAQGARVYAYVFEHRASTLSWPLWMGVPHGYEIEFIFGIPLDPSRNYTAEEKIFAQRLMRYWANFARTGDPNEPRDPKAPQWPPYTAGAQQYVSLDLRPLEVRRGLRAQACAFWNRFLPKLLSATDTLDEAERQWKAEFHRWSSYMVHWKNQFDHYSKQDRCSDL
T3 sequence (P06276 whole entry): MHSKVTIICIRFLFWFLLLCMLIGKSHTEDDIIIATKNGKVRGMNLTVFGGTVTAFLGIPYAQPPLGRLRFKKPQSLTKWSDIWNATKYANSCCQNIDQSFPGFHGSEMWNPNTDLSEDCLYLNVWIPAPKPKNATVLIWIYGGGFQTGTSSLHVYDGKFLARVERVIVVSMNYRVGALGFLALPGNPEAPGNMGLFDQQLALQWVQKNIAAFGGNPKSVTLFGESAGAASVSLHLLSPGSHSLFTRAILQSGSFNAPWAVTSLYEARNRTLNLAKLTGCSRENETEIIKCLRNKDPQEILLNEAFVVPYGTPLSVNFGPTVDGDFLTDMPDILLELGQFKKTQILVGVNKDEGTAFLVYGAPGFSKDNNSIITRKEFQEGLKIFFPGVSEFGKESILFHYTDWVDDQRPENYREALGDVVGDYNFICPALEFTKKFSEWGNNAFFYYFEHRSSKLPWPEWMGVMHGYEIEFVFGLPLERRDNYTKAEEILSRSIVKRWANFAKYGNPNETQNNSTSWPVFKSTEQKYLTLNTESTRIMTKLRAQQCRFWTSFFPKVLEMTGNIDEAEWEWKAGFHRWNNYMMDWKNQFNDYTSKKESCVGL

| SMILES | inhibition (Homo sapiens) [%] | IC50 [1] [µM] | IC50 (Acetylcholinesterase [2]) [µM] | IC50 (Cholinesterase [3]) [µM] | IC50 [5] [µM] | other results |
| --- | --- | --- | --- | --- | --- | --- |
| COc1cc2c(cc1OC)C(=O)C(CC1CCN(Cc3ccccc3)CC1)C2 (configuration not stated) | < 20 |  |  |  |  |  |
| O=C(Nc1ccccc1)OC1CCCN(C2Cc3ccccc3C2)C1 (configuration not stated) | < 20 | > 100 | > 100 | 0.0645 | > 100 | Activity (SH-SY5Y [4]): Non-Toxic; Activity (HepG2): Non-Toxic; inhibition (Acetylcholinesterase [6]): Active; inhibition (Cholinesterase [7]): Active; inhibition (Acetylcholinesterase [8]): Active; inhibition (Cholinesterase [9]): Active |
| C#CCN[C@@H]1CCc2ccccc21 [RASAGILINE MESYLATE] | < 20 |  | > 100 | > 100 |  |  |
| CC(C)c1ccc(NC(=O)OCC2CCN(Cc3ccccc3)CC2)cc1 | < 20 | > 100 | 2.25 | 0.809 | > 100 | Activity (SH-SY5Y [4]): Non-Toxic; Activity (HepG2): Non-Toxic; inhibition (Acetylcholinesterase [6]): Active; inhibition (Cholinesterase [7]): Active; inhibition (Acetylcholinesterase [8]): Active; inhibition (Cholinesterase [9]): Active |
| CCN(C)C(=O)OCC1CCCN(C2Cc3ccccc3C2)C1 (configuration not stated) |  | > 100 | > 100 | 9.39 | > 100 |  |
| OC1CCCN(C2Cc3ccccc3C2)C1 (configuration not stated) |  | > 100 | > 100 | > 100 | > 100 |  |
| O=C(Nc1ccccc1)OCC1CCN(Cc2ccccc2)CC1 | < 20 | 26.1 | 7.31 | 0.555 | > 100 | Activity (SH-SY5Y [4]): Non-Toxic; Activity (HepG2): Non-Toxic; Activity (SH-SY5Y [10]): Active; inhibition (Acetylcholinesterase [6]): Active; inhibition (Cholinesterase [7]): Active; inhibition (Acetylcholinesterase [8]): Active; inhibition (Cholinesterase [9]): Active; inhibition (INH) [11]: Not Active; inhibition (SH-SY5Y [12]): inactive |
| C#CCN1CCC(OC(=O)Nc2ccc(C(C)C)cc2)CC1 | 25.7 | 0.178 | > 100 | > 100 | > 100 | Activity (SH-SY5Y [4]): Non-Toxic; Activity (HepG2): Non-Toxic; Activity (SH-SY5Y [10]): Active; inhibition (INH) [11]: Active; inhibition (SH-SY5Y [12]): Active |
| OCC1CCCN(Cc2ccccc2)C1 (configuration not stated) |  | > 100 | > 100 | > 100 | > 100 |  |
| CC(C)c1ccc(NC(=O)OC2CCN(C3Cc4ccccc4C3)CC2)cc1 |  | > 100 | 2.31 | > 100 | > 100 |  |
| O=C(Nc1ccccc1)OCC1CCN(C2Cc3ccccc3C2)CC1 |  | > 100 | > 100 | 1.43 | > 100 |  |
| CCN(C)C(=O)OC1CCCN(Cc2ccccc2)C1 (configuration not stated) |  | > 100 | > 100 | 21 | > 100 |  |
| Oc1ccc(/C=C/c2cc(O)cc(O)c2)cc1 | 86.6 |  |  |  |  |  |
| CCN(C)C(=O)OCC1CCCN(Cc2ccccc2)C1 (configuration not stated) |  | > 100 | 96.6 | 7.23 | > 100 |  |
| O=C(Nc1ccccc1)OC1CCCN(Cc2ccccc2)C1 (configuration not stated) |  | 33.3 | > 100 | 0.46 | > 100 |  |
| OC1CCN(Cc2ccccc2)CC1 |  | > 100 | > 100 | > 100 | > 100 |  |
| OCC1CCN(C2Cc3ccccc3C2)CC1 |  | > 100 | > 100 | > 100 | > 100 |  |
| CCN(C)C(=O)OC1CCN(Cc2ccccc2)CC1 |  | > 100 | > 100 | > 100 | > 100 |  |
| CCN(C)C(=O)OCC1CCN(C2Cc3ccccc3C2)CC1 |  | > 100 | > 100 | 4.46 | > 100 |  |
| CCN(C)C(=O)Oc1cccc([C@H](C)N(C)C)c1 [RIVASTIGMINE TARTRATE] | < 20 | > 100 |  |  |  |  |
| O=C(Nc1ccccc1)OC1CCN(Cc2ccccc2)CC1 |  | > 100 | > 100 | 6.55 | > 100 |  |
| C#CCN1CCCC(COC(=O)Nc2ccccc2)C1 (configuration not stated) |  | > 100 | > 100 | 29.6 | > 100 |  |
| CC(C)c1ccc(NC(=O)OC2CCCN(C3Cc4ccccc4C3)C2)cc1 (configuration not stated) |  | > 100 | 7.91 | > 100 | > 100 |  |
| O=C(Nc1ccccc1)OCC1CCCN(C2Cc3ccccc3C2)C1 (configuration not stated) |  | > 100 | > 100 | 0.18 | > 100 |  |
